Measured values: ChEMBL document CHEMBL1955724, “Synthesis, antimicrobial and anticancer activities of a novel series of diphenyl 1-(pyridin-3-yl)ethylphosphonates” (Bioorg Med Chem, 2012)
Converted amounts (≈) assume the structure as drawn.

Columns and labels:
[1] = Toxicity in Artemia salina assessed as mortality at 1000 ug/mL after 72 hrs; assay type: organism-based; conditions: in vivo, read-out: Activity
Outline: (§1)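 Artemia salina larvae, 20 per 5 mL saline vial, were exposed to compound at […]. Three replicates were run per concentration. Living larvae were counted after 72 h, with data as mean ± SD.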

Bacillus subtilis [2] = assay: Antibacterial activity against Bacillus subtilis PC1219 after 24 to 48 hrs by agar disc diffusion method; assay type: functional
Outline: (§2)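 Filter-paper discs (5 mm) were impregnated with compound in DMSO at […]. Nutrient agar was seeded with 100 µL inoculum: 5 × 10^5 for bacteria, 4 × 10^4 for yeasts. Controls were ciprofloxacin discs for bacteria, amphotericin B discs for yeasts, and DMSO blanks. Plates were held at 37 °C for 24–48 h; zone diameter (mm) given as triplicate mean ± SD.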

Escherichia coli [3] = assay: Antibacterial activity against Escherichia coli NCIM2065 at 10 mg after 24 to 48 hrs by agar well diffusion method; assay type: functional; conditions: read-out: DIZ
Outline: (§3)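 Cut-plug well assay: each well filled with 10 mg of powdered compound. Bacteria were on nutrient agar (peptone, beef extract, NaCl) at pH 7, and yeasts on Sabouraud agar (glucose, peptone) at pH 6.0. Plates were incubated at 30 °C for 24–48 h, and inhibition zone diameters were measured in triplicate.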

Staphylococcus aureus [4] = assay: Antibacterial activity against Staphylococcus aureus ATCC 25292 at 10 mg after 24 to 48 hrs by agar well diffusion method; assay type: functional; conditions: read-out: DIZ; outline: as §3
MCF7 = assay: Cytotoxicity against human MCF7 cells after 72 hrs by sulforhodamine B assay; assay type: functional, cell-based; conditions: MCF7, 72 h
HepG2 = assay: Cytotoxicity against human HepG2 cells after 72 hrs by sulforhodamine B assay; assay type: functional, cell-based; conditions: HepG2, 72 h
Candida albicans [5] = assay: Antifungal activity against Candida albicans at 10 mg after 24 to 48 hrs by agar well diffusion method; assay type: functional; conditions: read-out: DIZ; outline: as §3
Staphylococcus aureus [6] = assay: Antibacterial activity against Staphylococcus aureus ATCC 25292 after 24 to 48 hrs by agar disc diffusion method; assay type: functional; outline: as §2
[7] = Toxicity in Artemia salina assessed as mortality after 72 hrs; assay type: organism-based; conditions: in vivo, read-out: LD50; outline: as §1
Escherichia coli [8] = assay: Antibacterial activity against Escherichia coli NCIM2065 after 24 to 48 hrs by agar disc diffusion method; assay type: functional; outline: as §2
Candida albicans [9] = assay: Antifungal activity against Candida albicans after 24 to 48 hrs by agar disc diffusion method; assay type: functional; outline: as §2
Artemia salina = assay: (§4) Toxicity in Artemia salina assessed as mortality at 100 ug/mL after 72 hrs; assay type: organism-based; conditions: in vivo, 72 h; outline: as §1
Bacillus subtilis [10] = assay: Antibacterial activity against Bacillus subtilis PC1219 at 10 mg after 24 to 48 hrs by agar well diffusion method; assay type: functional; conditions: read-out: DIZ; outline: as §3
[11] = Ratio of IC50 for human HepG2 cells to LD50 for Artemia salina
Saccharomyces cerevisiae [12] = assay: Antifungal activity against Saccharomyces cerevisiae at 10 mg after 24 to 48 hrs by agar well diffusion method; assay type: functional; conditions: read-out: DIZ; outline: as §3
[13] = Ratio of IC50 for human MCF7 cells to LD50 for Artemia salina
Saccharomyces cerevisiae [14] = assay: Antifungal activity against Saccharomyces cerevisiae after 24 to 48 hrs by agar disc diffusion method; assay type: functional; outline: as §2
[15] = as §4; assay type: organism-based; conditions: in vivo, read-out: Activity; outline: as §1

| Compound | mortality at 72 h, 1000 ug/mL [1] | MIC (Bacillus subtilis [2]) | zone of inhibition at 10000 µg/disc (Escherichia coli [3]) | zone of inhibition at 10000 µg/disc (Staphylococcus aureus [4]) | IC50 (MCF7) | IC50 (HepG2) | zone of inhibition at 10000 µg/disc (Candida albicans [5]) | MIC (Staphylococcus aureus [6]) | LC50 at 72 h [7] | MIC (Escherichia coli [8]) | MIC (Candida albicans [9]) | Activity (Artemia salina) | zone of inhibition at 10000 µg/disc (Bacillus subtilis [10]) | Ratio [11] | zone of inhibition at 10000 µg/disc (Saccharomyces cerevisiae [12]) | Ratio [13] | MIC (Saccharomyces cerevisiae [14]) | mortality at 72 h, 100 ug/mL [15] |
| --- | --- | --- | --- | --- | --- | --- | --- | --- | --- | --- | --- | --- | --- | --- | --- | --- | --- | --- |
| CC(Nc1ccccc1)(c1cccnc1)P(=O)(Oc1ccccc1)Oc1ccccc1 (centres undefined) | 60% | 10 µg/mL (≈ 23.2 µM) | 13 mm | 12 mm | 18.2 µg/mL (≈ 42.3 µM) | 17.3 µg/mL (≈ 40.2 µM) | 13 mm | 10 µg/mL (≈ 23.2 µM) | 915 µg/mL (≈ 2130 µM) | 100 µg/mL (≈ 232 µM) | 10 µg/mL (≈ 23.2 µM) | Non-toxic | 15 mm | 0.019 | 14 mm | 0.02 | 10 µg/mL (≈ 23.2 µM) | – |
| Cc1ccc(NC(C)(c2cccnc2)P(=O)(Oc2ccccc2)Oc2ccccc2)cc1 (centres undefined) | 10% | 10 µg/mL (≈ 22.5 µM) | 22 mm | 19 mm | 20.2 µg/mL (≈ 45.4 µM) | 13.3 µg/mL (≈ 29.9 µM) | 17 mm | 50 µg/mL (≈ 112 µM) | 83 µg/mL (≈ 187 µM) | 10 µg/mL (≈ 22.5 µM) | 10 µg/mL (≈ 22.5 µM) | – | 15 mm | 0.16 | 16 mm | 0.243 | 10 µg/mL (≈ 22.5 µM) | – |
| CC(Nc1ccc(O)cc1)(c1cccnc1)P(=O)(Oc1ccccc1)Oc1ccccc1 (centres undefined) | 60% | 10 µg/mL (≈ 22.4 µM) | 20 mm | 21 mm | 19.6 µg/mL (≈ 43.9 µM) | 17.1 µg/mL (≈ 38.3 µM) | 15 mm | 10 µg/mL (≈ 22.4 µM) | 1000 µg/mL (≈ 2240 µM) | 10 µg/mL (≈ 22.4 µM) | 10 µg/mL (≈ 22.4 µM) | Non-toxic | 20 mm | 0.017 | 16 mm | 0.02 | 10 µg/mL (≈ 22.4 µM) | – |
| CC(NNc1ccccc1)(c1cccnc1)P(=O)(Oc1ccccc1)Oc1ccccc1 (centres undefined) | 60% | 10 µg/mL (≈ 22.4 µM) | 32 mm | 28 mm | 19.4 µg/mL (≈ 43.6 µM) | 17.6 µg/mL (≈ 39.5 µM) | 26 mm | 10 µg/mL (≈ 22.4 µM) | 843 µg/mL (≈ 1890 µM) | 10 µg/mL (≈ 22.4 µM) | 10 µg/mL (≈ 22.4 µM) | Non-toxic | 26 mm | 0.02 | 27 mm | 0.023 | 10 µg/mL (≈ 22.4 µM) | – |
| CC(Nc1ccc(Cl)cc1)(c1cccnc1)P(=O)(Oc1ccccc1)Oc1ccccc1 (centres undefined) | 100% | 10 µg/mL (≈ 21.5 µM) | 20 mm | 21 mm | 17.6 µg/mL (≈ 37.9 µM) | 15.8 µg/mL (≈ 34 µM) | 23 mm | 10 µg/mL (≈ 21.5 µM) | 38 µg/mL (≈ 81.7 µM) | 10 µg/mL (≈ 21.5 µM) | 10 µg/mL (≈ 21.5 µM) | – | 25 mm | 0.415 | 23 mm | 0.463 | 10 µg/mL (≈ 21.5 µM) | 15% |
| O=C(O)c1cn(C2CC2)c2cc(N3CCNCC3)c(F)cc2c1=O [CIPROFLOXACIN] | – | 5 µg/mL (≈ 15.1 µM) | – | – | – | – | – | 5 µg/mL (≈ 15.1 µM) | – | 5 µg/mL (≈ 15.1 µM) | – | – | – | – | – | – | – | – |
| C[C@@H]1[C@H](O)[C@@H](C)/C=C/C=C/C=C/C=C/C=C/C=C/C=C/[C@H](O[C@@H]2O[C@H](C)[C@@H](O)[C@H](N)[C@@H]2O)C[C@@H]2O[C@](O)(C[C@@H](O)C[C@@H](O)[C@H](O)CC[C@@H](O)C[C@@H](O)CC(=O)O[C@H]1C)C[C@H](O)[C@H]2C(=O)O [AMPHOTERICIN B] | – | – | – | – | – | – | – | – | – | – | 15 µg/mL (≈ 16.2 µM) | – | – | – | – | – | 15 µg/mL (≈ 16.2 µM) | – |
